ChEMBL document CHEMBL1148307, “Non-peptidic small-molecule inhibitors of the single-chain hepatitis C virus NS3 protease/NS4A cofactor complex discovered by structure-based NMR screening” (J Med Chem, 2004)
Where “and” joins values, the source holds several entries; their conditions need not be identical. Equal values may be shown once.

Biological target: T1, NS3 (Hepatitis C virus, UniProt A3EZJ3)
Test: Inhibition constant for HCV NS3 protease substrate binding site
Set-up: species or system Hepacivirus hominis
Settings: not given; call rule not given here

T1 sequence (A3EZJ3 whole entry): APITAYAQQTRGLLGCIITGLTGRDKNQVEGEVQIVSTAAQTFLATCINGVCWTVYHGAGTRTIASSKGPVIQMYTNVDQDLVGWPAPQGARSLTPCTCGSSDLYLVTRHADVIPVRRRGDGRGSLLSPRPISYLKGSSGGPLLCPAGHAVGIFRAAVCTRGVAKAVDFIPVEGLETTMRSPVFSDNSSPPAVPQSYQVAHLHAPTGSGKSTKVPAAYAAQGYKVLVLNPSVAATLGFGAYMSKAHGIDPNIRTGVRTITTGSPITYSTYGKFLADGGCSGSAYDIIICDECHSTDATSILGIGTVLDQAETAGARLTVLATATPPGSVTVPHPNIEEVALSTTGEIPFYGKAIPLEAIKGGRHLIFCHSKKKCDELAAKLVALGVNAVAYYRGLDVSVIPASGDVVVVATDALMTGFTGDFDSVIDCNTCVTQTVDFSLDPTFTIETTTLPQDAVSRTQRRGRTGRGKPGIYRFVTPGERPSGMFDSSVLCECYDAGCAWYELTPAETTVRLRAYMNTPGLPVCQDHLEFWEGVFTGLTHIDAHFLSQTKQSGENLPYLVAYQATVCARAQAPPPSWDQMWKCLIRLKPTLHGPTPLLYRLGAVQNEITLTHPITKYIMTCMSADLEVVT

Row | Structure (SMILES) | Ki
1 | O=C(O)CCCc1cc(I)c(O)c(I)c1 | 180 µM
2 | CC(C)(C)OC(=O)N[C@H](Cc1cc(I)c(O)c(I)c1)C(=O)O | 260 µM
3 | CC(C)(C)OC(=O)N[C@@H](Cc1cc(I)c(O)c(I)c1)C(=O)O | 310 µM
4 | O=C(O)c1cc(I)c(O)c(I)c1 | 600 µM
5 | O=C(O)CC(c1ccccc1)c1cc(I)c(O)c(I)c1 (configuration not stated) | 100 µM
6 | CC(=O)N[C@H](Cc1cc(I)c(O)c(I)c1)C(=O)O | 210 µM
7 | O=C(O)CCc1cc(I)c(O)c(I)c1 | 80 µM

More lines, now with the values ahead:

Row | Ki | Structure (SMILES)
8 | 1 µM | CC(C)(C)OC(=O)c1ccccc1C(=O)c1ccc(OCCCOC(=O)N[C@@H](Cc2cc(I)c(O)c(I)c2)C(=O)OC(C)(C)C)cc1
9 | 0.8 µM | O=C(N[C@@H](Cc1cc(I)c(O)c(I)c1)C(=O)O)OCCCOc1ccc(C(=O)c2ccccc2C(=O)O)cc1
10 | 650 µM | Cc1ccc(S(=O)(=O)NNC(=S)c2ccccc2)cc1
11 | 140 µM | O=C(O)C(Cc1cc(I)c(O)c(I)c1)c1ccccc1 (configuration not stated) [IODOALPHIONIC ACID]

Biological target: T1, NS3
Test: Dissociation constant for HCV NS3 protease substrate binding site; protein precipitation at 1:2 compound [100 uM]/protein ratio
Set-up: species or system Hepacivirus hominis
Settings: not given
Outline: (§1)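 Uniformly 15N-labeled single-chain ns4a–ns3p, 0.2 mM, in 75 mM potassium phosphate pH 6.5, 20 mM DTT, 95/5% H2O/D2O, 0.015% sodium azide. Spectra were recorded with and without compound at several compound concentrations. KD and bound shift were fitted by nonlinear least squares to a single-site binding equation, with total compound and protein concentrations known.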

Row | Kd | Structure (SMILES)
12 | No Delta CS | O=C(O)C(Cc1cc(I)c(O)c(I)c1)c1ccc2ccccc2c1 (configuration not stated)
13 | No Delta CS | O=C(O)C(Cc1cc(I)c(O)c(I)c1)c1ccc(-c2ccccc2)cc1 (configuration not stated)
14 | No Delta CS | CC(C)c1ccc(C(Cc2cc(I)c(O)c(I)c2)C(=O)O)cc1 (configuration not stated)

Biological target: T1, NS3
Test: Dissociation constant for HCV NS3 protease substrate binding site
Set-up: species or system Hepacivirus hominis
Settings: not given
Outline: as §1

Row | Structure (SMILES) | Kd
15 | Oc1c(I)cc(CCc2ccncc2)cc1I | Not Active
16 | CC(C)(C)OC(=O)N[C@H](Cc1cc(I)c(O)c(I)c1)C(=O)O | Active
17 | CC(C)(C)OC(=O)N[C@@H](Cc1cc(I)c(O)c(I)c1)C(=O)O | Active
18 | CCOC(=O)C(Cc1cc(I)c(O)c(I)c1)c1ccccc1 (configuration not stated) | Not Active
19 | CC(=O)N[C@H](Cc1cc(I)c(O)c(I)c1)C(=O)O | Active

Further lines, results first:

Row | Kd | Structure (SMILES)
20 | Insoluble | COc1ccc(C(=O)c2cc(OC)ccc2C(=O)O)cc1
21 | Insoluble | O=C(c1ccc(Cl)cc1)c1cccc(Cl)c1C(=O)O

Same assay, conditions: read-out: Kd

Row | Structure (SMILES) | Kd
22 | CON(C)C(=O)Nc1ccc(O)c(C(F)(F)F)c1 | 8000 µM
23 | O=C(O)c1cc2ccc(Cl)cc2[nH]1 | 400 µM
24 | COc1c(I)cc(CC(C(=O)O)c2ccccc2)cc1I (configuration not stated) | > 1600 µM
25 | O=C(O)c1cc2cc(Br)ccc2[nH]1 | 200 µM
26 | O=C(O)C(F)(F)C(F)(F)C(=O)O | ~5.2 µM
27 | CC(C)C(=O)Nc1ccc(O)cc1 | 17000 µM
28 | COc1ccc(NC(=O)C(C)(C)C)cc1 | > 100 µM
29 | COc1ccc(NC(=O)C(C)C)cc1 | 70000 µM
30 | COc1ccc(NC(=O)C2(C)CC2)cc1 | > 60000 µM
31 | Nc1cc(O)nc(-c2cc(I)c(O)c(I)c2)n1 | ~230 µM
32 | COc1ccc2[nH]c(C(=O)O)cc2c1 | 4000 µM
33 | O=C(O)CCCc1cc(I)c(O)c(I)c1 | 140 µM
34 | COc1ccc(C(=O)C2CC2)cc1 | > 20000 µM
35 | COC(=O)[C@H](N)Cc1cc(I)c(O)c(I)c1 | > 2500 µM
36 | CC1(C(=O)Nc2ccc(O)cc2)CC1 | 8400 µM
37 | O=C(O)c1cc2cccc(Cl)c2[nH]1 | 1400 µM
38 | O=C(O)c1cc2cc(Cl)ccc2o1 | 2200 µM

Row | Structure (SMILES) | Kd
39 | O=C(O)C(Cc1cc([N+](=O)[O-])c(O)c([N+](=O)[O-])c1)c1ccccc1 (configuration not stated) | > 8000 µM
40 | O=C(O)c1cc2cc(Cl)ccc2[nH]1 [5-CHLOROINDOLE-2-CARBOXYLIC ACID] | 300 µM
41 | Cc1ccc2[nH]c(C(=O)O)cc2c1 | 1200 µM
42 | c1ccc2c(c1)NC1SCCCN21 (configuration not stated) | ~1.9 µM
43 | O=C(CCCl)Nc1ccc(O)cc1 | 55000 µM
44 | O=C(O)c1cc(I)c(O)c(I)c1 | 420 µM
45 | O=C(O)c1cc2cccc(Br)c2[nH]1 | 1000 µM
46 | Cn1c(C(=O)O)cc2ccccc21 | 8100 µM
47 | COc1ccc2sc(C(=O)O)cc2c1 | 8000 µM
48 | O=C(O)COc1c(I)cc(CC(C(=O)O)c2ccccc2)cc1I (configuration not stated) | > 8000 µM
49 | COc1ccc(NC(=O)CCC(=O)O)cc1 | > 110000 µM
50 | O=C(O)CC(c1ccccc1)c1cc(I)c(O)c(I)c1 (configuration not stated) | 40 µM
51 | O=C(O)c1cc2c(Cl)cccc2[nH]1 | 800 µM
52 | CCC(=O)Nc1ccc(O)cc1 [PARAPROPAMOL] | 34000 µM
53 | O=C(O)CCc1cc(I)c(O)c(I)c1 | 90 µM
54 | O=C(O)c1cc2cc(F)ccc2[nH]1 [5-FLUOROINDOLE-2-CARBOXYLIC ACID] | 2.9 µM

Next, values leading:

Row | Kd | Structure (SMILES)
55 | > 8000 µM | O=C(O)C(Cc1cc(Br)c(O)c(Br)c1)c1ccccc1 (configuration not stated)
56 | > 20 µM | COc1ccc(C(=O)c2ccc[nH]2)cc1
57 | ~3 µM | O=C(O)c1ccccc1C(=O)c1ccc(Cl)cc1
58 | 4000 µM | O=C(O)c1ccccc1C(=O)c1ccc(C(F)(F)F)cc1
59 | > 600 µM | O=C(O)c1cc(Br)ccc1C(=O)c1ccc(O)cc1
60 | > 10000 µM | O=C(O)c1ccc(O)cc1C(=O)c1ccc(O)cc1
61 | 1000 µM | COc1ccc(C(=O)c2ccccc2C(=O)O)cc1
62 | 7000 µM | O=C(O)c1ccccc1Oc1ccc(Cl)cc1
63 | > 7000 µM | O=C(O)c1ccccc1Cc1ccc(Cl)cc1
64 | 22000 µM | COc1ccc(NC(=O)c2ccccc2C(=O)O)cc1
65 | 4000 µM | O=C(O)Cc1ccccc1C(=O)c1ccc(Cl)cc1
66 | 70000 µM | Nc1ccc(C(=O)c2cccnc2N)cc1
67 | > 210000 µM | CNC(=O)Nc1ccc(C(=O)O)cc1
68 | > 20000 µM | Nc1ccc(C(=O)c2ccc(N)cc2)cc1
69 | 12000 µM | O=C(O)c1cc2ccccc2[nH]1 [INDOLE-2-CARBOXYLIC ACID]
70 | > 30 µM and ~20 µM | Nc1ccc(C(=O)c2ccccc2)cc1
71 | 690 µM | CC1(C(=O)Nc2ccc(O)c(C(F)(F)F)c2)CC1
72 | > 8000 µM | COc1ccc(CC(C(=O)O)c2ccccc2)cc1 (configuration not stated)
73 | 1600 µM | O=C(O)c1ccccc1C(=O)c1ccc(O)cc1
74 | > 20000 µM | CC(=O)c1ccc(OCCC(=O)O)cc1
75 | 20000 µM | Nc1ccc(C(=O)Nc2ccc(Cl)c(N)c2)cc1
76 | > 250 µM | O=C(/C=N/O)Nc1ccc(C(=O)O)cc1

Row | Kd | Structure (SMILES)
77 | > 7000 µM | O=C(O)c1ccccc1Cc1ccc(O)cc1
78 | 100000 µM | Cc1ccc(N)cc1NC(=O)c1ccc(N)cc1
79 | 6400 µM | O=C(O)c1cc2ccccc2o1
80 | > 5000 µM | Cc1ccc(C(=O)O)c(C(=O)c2ccc(O)cc2)c1
81 | ~4000 µM | O=C(O)c1ccccc1C(=O)c1ccc(F)cc1
82 | > 8000 µM | Nc1ccc(CC(C(=O)O)c2ccccc2)cc1 (configuration not stated)
83 | > 10000 µM | O=C(O)c1ccccc1C(=O)c1cccc(Cl)c1
84 | 7000 µM | O=C(O)c1ccccc1Oc1ccc(F)cc1
85 | > 10000 µM | CN(C)C(=O)c1cccc(C(=O)c2ccc(Cl)cc2)c1C(=O)O
86 | > 8000 µM | O=C(O)C(Cc1ccc(O)cc1)c1ccccc1 (configuration not stated)
87 | > 20000 µM | CC(=O)c1ccc(OCC(=O)O)cc1
88 | 110 µM | O=C(O)C(Cc1cc(I)c(O)c(I)c1)c1ccccc1 (configuration not stated) [IODOALPHIONIC ACID]
89 | 12000 µM | CN(C)C(=O)Nc1ccc(O)c(C(F)(F)F)c1
90 | > 40000 µM | Nc1ccc(C(=O)O)cc1 [AMINOBENZOIC ACID]
91 | 8000 µM | CC(C)C(=O)Nc1ccc(O)c(C(F)(F)F)c1
92 | 40000 µM | O=C(O)CCCc1ccc(C(=O)c2ccccc2C(=O)O)cc1
93 | > 10000 µM | COC(=O)c1cccc(C(=O)c2ccc(Cl)cc2)c1C(=O)O
94 | 1600 µM | Cc1ccc(C(=O)c2ccccc2C(=O)O)cc1
95 | > 20000 µM | COc1ccc(N)cc1NC(=O)c1ccc(N)cc1
96 | > 20000 µM | Cc1ccc(NC(=O)c2ccc(N)cc2)c(N)c1
97 | 1700 µM | O=C(O)c1cc2ccccc2s1
